According to ChEMBL document CHEMBL2203109, “3-Phenyl substituted 6,7-dimethoxyisoquinoline derivatives as FtsZ-targeting antibacterial agents” (Bioorg Med Chem, 2012):
≈ marks a conversion by molar mass, not a printed value. Calls of active or inactive are those of the source. The rule behind the calls is not given here.

Key:
Staphylococcus aureus [1] = assay: Antibacterial activity against log-phase methicillin-sensitive Staphylococcus aureus 8325-4 assessed as growth inhibition after 24 hrs by broth microdilution method; type: functional; conditions: 8325-4, 24 h
Method in brief: (§1)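 CLSI broth microdilution. Log-phase bacteria at 10^5 CFU/mL with two-fold serial dilutions (64 to 0.031 μg/mL). S. aureus tested in cation-adjusted Mueller-Hinton broth; E. faecalis in brain–heart infusion broth. Aerobic incubation 24 h at 37 °C. OD600 read; MIC is the lowest concentration giving ≥90% growth inhibition.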

Enterococcus faecalis [2] = assay: Antibacterial activity against log-phase vancomycin-sensitive Enterococcus faecalis ATCC 19433 assessed as growth inhibition after 24 hrs by broth microdilution method; type: functional; conditions: ATCC 19433, 24 h; method in brief: as §1
Enterococcus faecalis [3] = assay: Antibacterial activity against log-phase vancomycin-resistant Enterococcus faecalis ATCC 51575 assessed as growth inhibition after 24 hrs by broth microdilution method; type: functional; conditions: ATCC 51575, 24 h
Method in brief: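 CLSI broth microdilution in brain–heart infusion broth; log-phase bacteria at 10^5 CFU/mL, two-fold serial dilutions 64 to 0.031 μg/mL; 24 h aerobic incubation at 37 °C; OD600 read-out; MIC taken as lowest concentration inhibiting growth ≥90%.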

Staphylococcus aureus [4] = assay: Antibacterial activity against log-phase methicillin-resistant Staphylococcus aureus ATCC 33591 assessed as growth inhibition after 24 hrs by broth microdilution method; type: functional; conditions: ATCC 33591, 24 h
Method in brief: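 CLSI broth microdilution; 10^5 CFU/mL log-phase bacteria in cation-adjusted Mueller-Hinton broth with 2% NaCl, two-fold serial dilutions from 64 to 0.031 μg/mL; aerobic incubation 24 h at 37 °C; growth read as OD600; MIC = lowest concentration giving ≥90% growth inhibition.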

HEK293 = assay: Cytotoxicity against human HEK293 cells at 10 uM after 4 days by MTT assay; type: cell-based; conditions: hek293, 96 h
Method in brief: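 MTT assay. HEK293 or MDCK cells kept at 37 °C, 5% CO2 in DMEM, seeded at 1500 cells per well. Continuous 4-day exposure to varying drug concentrations in triplicate wells, with a drug-free control. MTT read at end of day 4; IC50 determined.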

[5] = molecular target: T1, Cell division protein FtsZ (Staphylococcus aureus) (UniProt P0A031); assay: Induction of Staphylococcus aureus FtsZ polymerization at 40 ug/ml measured for 60 mins by microtiter plate-based light scattering assay
T1 sequence (whole entry): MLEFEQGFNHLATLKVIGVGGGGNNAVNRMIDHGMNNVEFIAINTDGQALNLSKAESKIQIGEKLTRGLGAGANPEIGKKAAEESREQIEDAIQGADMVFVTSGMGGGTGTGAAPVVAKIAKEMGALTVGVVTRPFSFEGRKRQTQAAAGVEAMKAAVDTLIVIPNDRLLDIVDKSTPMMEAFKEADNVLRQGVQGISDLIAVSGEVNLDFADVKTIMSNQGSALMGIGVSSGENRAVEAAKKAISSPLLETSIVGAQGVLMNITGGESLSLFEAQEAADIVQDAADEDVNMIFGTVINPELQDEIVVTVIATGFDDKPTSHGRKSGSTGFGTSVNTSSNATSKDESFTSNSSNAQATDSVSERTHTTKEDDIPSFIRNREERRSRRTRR
Method in brief: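 Turbidity assay. 10 μM SaFtsZ plus compound (0–40 μg/mL) in 50 mM Tris HCl pH 7.4, 50 mM KCl, 2 mM magnesium acetate, 5 mM CaCl2, pre-equilibrated 10 min at room temperature. Started by adding 1 mM GTP or FtsZ; A340 followed for 60 min at 25 °C. For polymer stability, 1 mM GDP added mid-run.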

[6] = molecular target: T1, Cell division protein FtsZ (Staphylococcus aureus); assay: Residual Staphylococcus aureus GTPase activity assessed as inorganic phosphate release upon GTP hydrolysis at 40 ug/ml preincubated for 10 mins before substrate addition measured after 2 hrs by malachite green based colorimetric analysis

SMILES | MIC90 (Staphylococcus aureus [1]) | MIC90 (Enterococcus faecalis [2]) | MIC90 (Enterococcus faecalis [3]) | MIC90 (Staphylococcus aureus [4]) | Activity (HEK293) | Activity [5] | residual activity [6]
C[n+]1cc2c3c(ccc2c2ccc4cc5c(cc4c21)OCO5)OCO3 [SANGUINARIUM] | 2 µg/mL | 8 µg/mL | 16 µg/mL | 2 µg/mL | – | – | –
CNc1nc(-c2cccc(-c3ccccc3)c2)cc2cc(OC)c(OC)cc12 | > 64 µg/mL | > 64 µg/mL | > 64 µg/mL | > 64 µg/mL | – | – | –
COc1cc2cc(-c3cccc(-c4ccc(-c5ccccc5)cc4)c3)nc(C)c2cc1OC | > 64 µg/mL | > 64 µg/mL | > 64 µg/mL | > 64 µg/mL | – | – | –
COc1cc2cc(-c3cccc(-c4ccccc4)c3)nc(C)c2cc1OC | > 64 µg/mL | > 64 µg/mL | > 64 µg/mL | > 64 µg/mL | – | – | –
CN(C)[C@@H]1C(O)=C(C(N)=O)C(=O)[C@@]2(O)C(O)=C3C(=O)c4c(O)cccc4[C@@](C)(O)[C@H]3C[C@@H]12 [TETRACYCLINE] | 0.06 µg/mL (≈ 0.135 µM) | 0.5 µg/mL (≈ 1.13 µM) | > 64 µg/mL | 64 µg/mL (≈ 144 µM) | – | – | –
COc1cc2cc(-c3cccc(-c4ccccc4)c3)[n+](C)c(C)c2cc1OC.[I-] | 16 µg/mL | > 64 µg/mL | > 64 µg/mL | 32 µg/mL | – | – | –
COc1cc2cc(-c3cccc(-c4ccccc4)c3)nc(C#N)c2cc1OC | > 64 µg/mL | > 64 µg/mL | > 64 µg/mL | > 64 µg/mL | – | – | –
COc1cc2cc(-c3cccc(-c4ccc(C(C)(C)C)cc4)c3)nc(CN=C(N)N)c2cc1OC | 4 µg/mL (≈ 8.54 µM) | 8 µg/mL (≈ 17.1 µM) | 16 µg/mL (≈ 34.1 µM) | 4 µg/mL (≈ 8.54 µM) | Non-toxic | – | –
Cc1onc(-c2ccccc2)c1C(=O)N[C@@H]1C(=O)N2[C@@H]1SC(C)(C)[C@@H]2C(=O)O [OXACILLIN] | 0.06 µg/mL (≈ 0.149 µM) | 8 µg/mL (≈ 19.9 µM) | > 64 µg/mL | > 64 µg/mL | – | – | –
COc1ccc2cc3[n+](cc2c1OC)CCc1cc2c(cc1-3)OCO2 [BERBERINE] | > 64 µg/mL | > 64 µg/mL | > 64 µg/mL | > 64 µg/mL | – | inactive | –
COc1cc2cc(-c3cccc(C(C)(C)C)c3)nc(CN)c2cc1OC | 4 µg/mL (≈ 11.4 µM) | 32 µg/mL (≈ 91.3 µM) | 32 µg/mL (≈ 91.3 µM) | 8 µg/mL (≈ 22.8 µM) | Non-toxic | – | –
COc1cc(-c2cc3cc(OC)c(OC)c(OC)c3c(C)n2)cc(-c2ccc(-c3ccccc3)cc2)c1OC | > 64 µg/mL | > 64 µg/mL | > 64 µg/mL | > 64 µg/mL | – | – | –
CN[C@H](CC(C)C)C(=O)N[C@H]1C(=O)N[C@@H](CC(N)=O)C(=O)N[C@H]2C(=O)N[C@H]3C(=O)N[C@H](C(=O)N[C@H](C(=O)O)c4cc(O)cc(O)c4-c4cc3ccc4O)[C@H](O)c3ccc(c(Cl)c3)Oc3cc2cc(c3O[C@@H]2O[C@H](CO)[C@@H](O)[C@H](O)[C@H]2O[C@H]2C[C@](C)(N)[C@H](O)[C@H](C)O2)Oc2ccc(cc2Cl)[C@H]1O [VANCOMYCIN] | 1 µg/mL (≈ 0.69 µM) | 1 µg/mL (≈ 0.69 µM) | > 64 µg/mL | 2 µg/mL (≈ 1.38 µM) | – | inactive | 99.7%
COc1cc2cc(-c3cccc(-c4ccccc4)c3)nc(C)c2c(OC)c1OC | > 64 µg/mL | > 64 µg/mL | > 64 µg/mL | > 64 µg/mL | – | – | –
COc1cc2cc(-c3cccc(-c4ccccc4)c3)nc(N(C)C)c2cc1OC | > 64 µg/mL | > 64 µg/mL | > 64 µg/mL | > 64 µg/mL | – | – | –
COc1cc2cc(-c3cccc(-c4ccccc4)c3)nc(CCN)c2cc1OC | 4 µg/mL (≈ 10.4 µM) | 16 µg/mL (≈ 41.6 µM) | > 64 µg/mL | 4 µg/mL (≈ 10.4 µM) | – | – | –
COc1cc2cc(-c3cccc(-c4ccccc4)c3)[n+](C)c(N(C)C)c2cc1OC.[I-] | 8 µg/mL | 64 µg/mL | 64 µg/mL | 32 µg/mL | – | – | –
COc1cc2cc(-c3cccc(C(C)(C)C)c3)[n+](C)c(C)c2cc1OC.[I-] | 16 µg/mL | 64 µg/mL | 64 µg/mL | 16 µg/mL | – | – | –
COc1cc2cc(-c3cccc(-c4ccccc4)c3)[n+](C)cc2cc1OC.[I-] | 16 µg/mL | > 64 µg/mL | > 64 µg/mL | 64 µg/mL | – | – | –
CCC[C@@H]1C[C@@H](C(=O)N[C@@H]([C@H]2O[C@H](SC)[C@H](O)[C@@H](O)[C@H]2O)[C@H](C)Cl)N(C)C1 [CLINDAMYCIN] | 0.03 µg/mL (≈ 0.0706 µM) | 2 µg/mL (≈ 4.71 µM) | > 64 µg/mL | > 64 µg/mL | – | – | –
CC[C@H]1OC(=O)[C@H](C)[C@@H](O[C@H]2C[C@@](C)(OC)[C@@H](O)[C@H](C)O2)[C@H](C)[C@@H](O[C@@H]2O[C@H](C)C[C@H](N(C)C)[C@H]2O)[C@](C)(O)C[C@@H](C)C(=O)[C@H](C)[C@@H](O)[C@]1(C)O [ERYTHROMYCIN] | 0.1 µg/mL (≈ 0.136 µM) | 1 µg/mL (≈ 1.36 µM) | > 64 µg/mL | > 64 µg/mL | – | – | –
COc1cc(-c2cc3cc(OC)c(OC)c(OC)c3c(C)[n+]2C)cc(-c2ccc(-c3ccccc3)cc2)c1OC.[I-] | 1 µg/mL | – | 4 µg/mL | – | – | – | –
COc1cc2cc(-c3cccc(-c4ccc(C(C)(C)C)cc4)c3)nc(C)c2cc1OC | > 64 µg/mL | > 64 µg/mL | > 64 µg/mL | > 64 µg/mL | – | inactive | –
COc1ccc2c(c[n+](C)c3c4cc5c(cc4ccc23)OCO5)c1OC [CHELERYTHRINE] | 4 µg/mL | 32 µg/mL | 32 µg/mL | 4 µg/mL | – | – | –
COc1cc2cc(-c3cccc(-c4ccccc4)c3)[n+](C)c(C)c2c(OC)c1OC.[I-] | 8 µg/mL | 32 µg/mL | 32 µg/mL | 8 µg/mL | – | – | –
COc1cc2cc(-c3cccc(-c4ccccc4)c3)nc(CN=C(N)N)c2cc1OC | 2 µg/mL (≈ 4.85 µM) | 8 µg/mL (≈ 19.4 µM) | 8 µg/mL (≈ 19.4 µM) | 2 µg/mL (≈ 4.85 µM) | Non-toxic | – | –
COc1cc2cc(-c3cccc(C(C)(C)C)c3)nc(C)c2cc1OC | > 64 µg/mL | > 64 µg/mL | > 64 µg/mL | > 64 µg/mL | – | inactive | –
COc1cc2cnc(-c3cccc(-c4ccccc4)c3)cc2cc1OC | > 64 µg/mL | > 64 µg/mL | > 64 µg/mL | > 64 µg/mL | – | – | –
